The text below walks through data of ChEMBL document CHEMBL1138854, “Synthesis and antitumor activity of guanylhydrazones from 6-(2,4-dichloro-5-nitrophenyl)imidazo[2,1-b]thiazoles and 6-pyridylimidazo[2,1-b]thiazoles(1)” (2006).

“And” between values parts separate entries of the source, which are not always exact repeats. Equal entries are not always repeated.

For orientation: LC50 means the concentration that kills 50% of the test population. A high value points to a less lethal substance.

The nature of the test: Antitumor activity against renal cell lines of the NCI60 panel. The test is classed as functional, Homo sapiens. In short, it runs like this:
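Run by NCI in the 60-cell-line panel (details in Supporting Information). Highest concentration 10^-4 M unless noted (one case 10-2.6 M). Values expressed as -log molar concentration giving 50% growth inhibition (pGI50), total cytostasis (pTGI) or 50% cell kill (pLC50); only values >4.00 reported; mean graph midpoint is the calculated panel mean.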

`N=C(N)N/N=C/c1c(-c2cc([N+](=O)[O-])c(Cl)cc2Cl)nc2sc(Cl)cn12` came in with a median lethal concentration (LC50) of 97.7 µM. In other words, the double-digit micromolar range.

As for `CCc1cn2c(/C=N/NC(=N)N)c(-c3cc([N+](=O)[O-])c(Cl)cc3Cl)nc2s1`, the 50% lethal concentration (LC50) was 3.02 µM and 6.46 µM.

In turn, `N=C(N)N/N=C/c1c(-c2cc([N+](=O)[O-])c(Cl)cc2Cl)nc2n1CCS2` registered a median lethal concentration (LC50) of 5.25 µM.

Turning to `N=C(N)N/N=C/c1c(-c2ccccn2)nc2sc(Cl)cn12`, the LC50 came to 28.8 µM.

In the case of `Cc1cn2c(/C=N/NC(=N)N)c(-c3ccccn3)nc2s1`, the LC50 was 19.5 µM and 53.7 µM.

Take `N=C(N)N/N=C/c1c(-c2cc([N+](=O)[O-])c(Cl)cc2Cl)nc2sccn12`: the median lethal concentration (LC50) is 4.47 µM and 24 µM.

In the case of `Cc1sc2nc(-c3cc([N+](=O)[O-])c(Cl)cc3Cl)c(/C=N/NC(=N)N)n2c1C`, the LC50 was 36.3 µM and 85.1 µM.

As to `CCCc1cn2c(/C=N/NC(=N)N)c(-c3cc([N+](=O)[O-])c(Cl)cc3Cl)nc2s1`, the LC50 came to 5.37 µM.

`Cc1sc2nc(-c3ccccn3)c(/C=N/NC(=N)N)n2c1C` gave an LC50 of 57.5 µM.

Take `Cc1cn2c(/C=N/NC(=N)N)c(-c3ccncc3)nc2s1`: the 50% lethal concentration (LC50) came out at 72.4 µM.

The compound `Cc1csc2nc(-c3cc([N+](=O)[O-])c(Cl)cc3Cl)c(/C=N/N=C(N)N)n12` came in with an LC50 of 64.6 µM.

For the compound `N=C(N)N/N=C/c1c(-c2ccncc2)nc2sc(Cl)cn12`, the LC50 is 15.8 µM and 44.7 µM.

`N=C(N)N/N=C/c1c(-c2cccnc2)nc2sc(Cl)cn12` displayed an LC50 of 69.2 µM.

Regarding `Cc1cn2c(/C=N/NC(=N)N)c(-c3cccnc3)nc2s1`, the 50% lethal concentration (LC50) was 27.5 µM and 61.7 µM.

As to `N=C(N)N/N=C/c1c(-c2ccc(Cl)c([N+](=O)[O-])c2)nc2n1CCS2`, the LC50 was 28.2 µM and 64.6 µM.
